The species named for assay [1] is Homo sapiens. The experiment in a line: Selectivity ratio of Ki for human adenosine A2A receptor to Ki for human adenosine A3 receptor. In short, it runs like this:
(§1)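 Ratios of Ki values from displacement assays in CHO cells (3 h, room temperature). The hA1 Ki ([3H]CCPA) or the hA2A Ki ([3H]NECA) was divided by the hA3 Ki ([3H]HEMADO). Each Ki is a geometric mean of n = 3–6.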

The species named for assay [2] is Homo sapiens. As to the kind of experiment: Selectivity ratio of Ki for human adenosine A3 receptor to Ki for human adenosine A2A receptor.
Another assay has as its target T1, Adenosine receptor A1 (Homo sapiens, UniProt P30542).
T1 sequence (P30542 whole entry): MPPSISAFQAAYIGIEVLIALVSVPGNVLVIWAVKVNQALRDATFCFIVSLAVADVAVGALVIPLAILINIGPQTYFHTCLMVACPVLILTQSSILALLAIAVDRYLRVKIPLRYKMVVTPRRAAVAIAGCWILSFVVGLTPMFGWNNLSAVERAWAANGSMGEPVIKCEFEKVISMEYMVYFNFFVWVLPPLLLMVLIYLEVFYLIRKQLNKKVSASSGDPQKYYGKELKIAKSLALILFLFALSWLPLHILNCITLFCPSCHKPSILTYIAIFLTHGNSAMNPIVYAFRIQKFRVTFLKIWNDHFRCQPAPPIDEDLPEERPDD
The experiment in a line: Displacement of [3H]-CCPA from human adenosine A1 receptor expressed in CHO cells after 3 hrs by topcount scintillation counting analysis. The format is cell-based. In short, it runs like this:
(§2)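 Radioligand binding to membranes from CHO cells expressing the human receptor, run for 3 h at room temperature. Radioligands were [3H]CCPA for hA1, [3H]NECA for hA2A and [3H]HEMADO for hA3. Nonspecific binding was defined with 1 mM theophylline (hA1) or 100 µM R-PIA (hA2A, hA3). Bound ligand was separated by GF/B filtration and counted. Ki came from nonlinear fitting of competition curves using Cheng-Prusoff, as geometric means of n = 3–6 with 95% CI.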

For the next assay, the target named is T2, Adenosine receptor A3 (Homo sapiens, UniProt P0DMS8).
T2 sequence (P0DMS8 whole entry): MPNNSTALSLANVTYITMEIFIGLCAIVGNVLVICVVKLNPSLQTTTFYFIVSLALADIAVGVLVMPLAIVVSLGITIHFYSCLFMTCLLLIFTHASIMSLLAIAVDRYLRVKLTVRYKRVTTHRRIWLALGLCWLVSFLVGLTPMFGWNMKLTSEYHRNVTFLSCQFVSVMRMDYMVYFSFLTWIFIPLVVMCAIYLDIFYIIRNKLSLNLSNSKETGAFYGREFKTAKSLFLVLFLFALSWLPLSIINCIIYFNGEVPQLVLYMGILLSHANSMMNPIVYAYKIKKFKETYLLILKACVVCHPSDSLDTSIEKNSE
The experiment in a line: Displacement of [3H]-HEMADO from human adenosine A3 receptor expressed in CHO cells after 3 hrs by topcount scintillation counting analysis. The format is cell-based. In short, it runs like this:
as §2
In general terms: Loss of bound radioactivity is the signal in a displacement assay; it reports binding, not function.

The target in assay [3] is Adenosine receptors; A1 & A3 (Homo sapiens) (UniProt P30542+P0DMS8). As to the kind of experiment: Selectivity ratio of Ki for human adenosine A1 receptor to Ki for human adenosine A3 receptor. In short, it runs like this: as §1
The next assay addresses Adenosine receptor A2a (Homo sapiens, UniProt P29274). As to the kind of experiment: Displacement of [3H]-NECA from human adenosine A2A receptor expressed in CHO cells after 3 hrs by topcount scintillation counting analysis. The format is cell-based. In short, it runs like this: as §2
A further assay has as its target T3, Adenosine receptor A2b (Homo sapiens, UniProt P29275).
T3 sequence (P29275 whole entry): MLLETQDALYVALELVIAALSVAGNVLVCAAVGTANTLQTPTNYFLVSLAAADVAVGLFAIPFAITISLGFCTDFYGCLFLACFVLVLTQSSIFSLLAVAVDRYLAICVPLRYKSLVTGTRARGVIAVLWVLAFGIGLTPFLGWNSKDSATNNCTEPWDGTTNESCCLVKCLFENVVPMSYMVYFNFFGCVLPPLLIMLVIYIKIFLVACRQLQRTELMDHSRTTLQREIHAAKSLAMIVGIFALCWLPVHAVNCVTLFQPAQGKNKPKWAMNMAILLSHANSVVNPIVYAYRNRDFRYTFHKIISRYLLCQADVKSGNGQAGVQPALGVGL
The experiment in a line: Antagonist activity at human adenosine A2B receptor expressed in CHO cells assessed as inhibition of NECA-induced adenylyl cyclase activity after 20 mins in presence of [alpha-32P]ATP. The format is functional, cell-based. In short, it runs like this:
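Membranes from CHO cells transfected with the human A2B receptor were incubated for 20 min with 100 nM NECA, 150,000 cpm [α-32P]ATP and test compound at several concentrations. The incubation mixture contained no EGTA and no NaCl. Ki was derived from concentration-dependent inhibition of NECA-stimulated adenylyl cyclase activity (n = 3–6).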

The species entered for assay [4] is Homo sapiens. As to the kind of experiment: Selectivity ratio of Ki for human adenosine A1 receptor to Ki for human adenosine A2A receptor.

Adenosine receptor A2a, sequence (P29274 whole entry): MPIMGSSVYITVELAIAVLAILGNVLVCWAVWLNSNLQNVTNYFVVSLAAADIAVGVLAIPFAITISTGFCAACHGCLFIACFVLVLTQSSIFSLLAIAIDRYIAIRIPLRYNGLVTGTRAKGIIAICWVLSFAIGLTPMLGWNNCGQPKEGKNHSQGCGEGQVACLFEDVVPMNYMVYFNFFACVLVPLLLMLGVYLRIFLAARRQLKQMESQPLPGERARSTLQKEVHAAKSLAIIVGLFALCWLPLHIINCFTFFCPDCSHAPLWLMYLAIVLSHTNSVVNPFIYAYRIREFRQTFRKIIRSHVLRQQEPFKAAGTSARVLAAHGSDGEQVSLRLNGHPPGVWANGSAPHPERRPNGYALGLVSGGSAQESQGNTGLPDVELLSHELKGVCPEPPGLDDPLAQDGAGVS

As usually defined, the Ki is a dissociation constant, usually derived from enzyme kinetics or from competition with a known ligand. Consider `CC(C)n1cc2c(Cl)nc(N(C(=O)c3ccccc3)C(=O)c3ccccc3)nc2n1`, for which the Ratio Ki turned out to be 0.1 in the assay filed under Homo sapiens [1], 8 in the assay listed under Homo sapiens [2], 1.1 in assay [3] and 9.9 in the assay listed under Homo sapiens [4]. Moreover, the inhibition constant (Ki) on Adenosine receptor A1 was 7.9 µM; at Adenosine receptor A3, 6.7 µM; on Adenosine receptor A2a it was 0.8 µM; at Adenosine receptor A2b, greater than 20 µM.
As for `CC(C)n1cc2c(Cl)nc(NC(=O)c3ccc(F)cc3)nc2n1`, the Ratio Ki was greater than 0.02 in the assay listed under Homo sapiens [1] and greater than 37 in the assay filed under Homo sapiens [2]. Further, the Ki was 3.4 µM on Adenosine receptor A1, greater than 60 µM on Adenosine receptor A3, 1.6 µM at Adenosine receptor A2a and greater than 20 µM on Adenosine receptor A2b.
Regarding `Cc1ccc(C(=O)Nc2nc(Cl)c3cn(C(C)C)nc3n2)cc1`, the Ratio Ki was found to be 0.01 in the assay listed under Homo sapiens [1] and 91 in the assay filed under Homo sapiens [2]. For the same compound, the Ki on Adenosine receptor A1 was 4.1 µM; at Adenosine receptor A3, greater than 100 µM; at Adenosine receptor A2a it was 1.1 µM; at Adenosine receptor A2b it was greater than 20 µM.
In the case of `O=C(Nc1nc(Cl)c2cn(CCc3ccccc3)nc2n1)c1ccc(F)cc1`, the Ratio Ki was 0.02 in the assay filed under Homo sapiens [1], greater than 50 in the assay filed under Homo sapiens [2] and 0.02 in assay [3]. The Ki is 2.7 µM on Adenosine receptor A1, greater than 100 µM on Adenosine receptor A3, 2.06 µM at Adenosine receptor A2a and greater than 20 µM on Adenosine receptor A2b.

The values above are taken from ChEMBL document CHEMBL3112554, “Discovery of simplified N²-substituted pyrazolo[3,4-d]pyrimidine derivatives as novel adenosine receptor antagonists: efficient synthetic approaches, biological evaluations and molecular docking studies” (Bioorg Med Chem, 2014).
